# ChEMBL document CHEMBL1132166, “Synthesis and biological evaluation of dihydrobenzofuran lignans and related compounds as potential antitumor agents that inhibit tubulin polymerization” (J Med Chem, 1999)
# Tests used:
# [1] = test system: MDA-MB-231; experiment: Growth inhibitory activity determined against MDA-MB-231/ATCC breast cancer cell line; type: functional; conditions: Homo sapiens
# In short: (§1)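 NCI in vitro human tumor cell line screening panel; each compound tested at a minimum of five concentrations at 10-fold dilutions, highest 100 µM, over a 48 h assay. GI50 is the molar concentration giving 50% growth inhibition. TGI and LC50 were also derived, and the average log GI50 was taken across all lines tested.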
# [2] = test system: MOLT-4; experiment: Growth inhibitory activity determined against MOLT-4 leukemia cell line.; type: functional; conditions: Homo sapiens; in short: as §1
# [3] = test system: Panel (Carcinoma cell lines); experiment: The molar drug concentration required for 50% growth inhibition; type: functional; conditions: Homo sapiens; in short: as §1
# [4] = test system: BT-549; experiment: Cytotoxicity against BT-549 breast cancer cell line; type: functional; conditions: Homo sapiens; in short: as §1
# [5] = test system: MDA-N; experiment: Cytotoxicity against MDA-N breast cancer cell line; type: functional; conditions: Homo sapiens; in short: as §1
# [6] = test system: RPMI-8226; experiment: Growth inhibitory activity determined against RPMI-8226 leukemia cell line; type: functional; conditions: Homo sapiens; in short: as §1
# [7] = test system: MCF7; experiment: Growth inhibitory activity determined against MCF-7 breast cancer cell line; type: functional; conditions: Homo sapiens; in short: as §1
# [8] = test system: SR; experiment: Growth inhibitory activity determined against SR leukemia cell line; type: functional; conditions: Homo sapiens; in short: as §1
# [9] = test system: CCRF-CEM; experiment: Growth inhibitory activity determined against CCRF-CEM leukemia cell line; type: functional; conditions: Homo sapiens; in short: as §1
# [10] = test system: HL-60; experiment: Compound was evaluated for its effect on the growth of HL 60 human leukemia cells; type: functional, cell-based
# In short: (§2)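 HL-60 human leukemia cells were grown for 24 h with compound. Growth was measured as the increase in cell number from time zero, and the IC50 was taken from that growth. Mitotic arrest was scored as the fraction of cells with condensed chromosomes after 24 h at 10 µM.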
# [11] = test system: MCF7; experiment: Growth inhibitory activity determined against MCF-7/ADR-RES breast cancer cell line; type: functional; conditions: Homo sapiens; in short: as §1
# [12] = test system: Hs-578T; experiment: Growth inhibitory activity determined against HS 578 T breast cancer cell line; type: functional; conditions: Homo sapiens; in short: as §1
# [13] = test system: MDA-MB-4; experiment: Cytotoxicity against MDA-MB-435 breast cancer cell line; type: functional; conditions: Homo sapiens; in short: as §1
# [14] = test system: Panel (Carcinoma cell lines); experiment: Average log GI50 value against a panel of human cancer cell lines; type: functional; in short: as §1
# [15] = test system: HL-60; experiment: Inhibitory activity against HL 60 cells; type: functional, cell-based; conditions: Homo sapiens; in short: as §2
# [16] = biological target: T1, Tubulin (Bos taurus, UniProt Q6B856+Q862L2+Q862F3); experiment: (§3) Inhibitory activity against purified bovine brain tubulin.; type: functional
# In short: (§4)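 Tubulin assembly: drug and tubulin were preincubated in glutamate for 15 min at 30 °C, then chilled on ice. GTP was added and assembly started by a 0→30 °C jump in a recording spectrophotometer. After 20 min, mixtures were chilled to 0 °C to confirm reversibility. IC50 was taken from inhibition of the extent of assembly across a drug concentration series (n = 3, SD).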
# [17] = biological target: T1, Tubulin; experiment: as §3; in short: as §4
# [18] = biological target: Tubulin alpha chain (Sus scrofa) (UniProt P02550); conditions: Homo sapiens; 1.0 uM
# [19] = biological target: Tubulin alpha chain (Sus scrofa) (UniProt P02550); conditions: Homo sapiens; 5.0 uM
# Tubulin alpha chain (Sus scrofa), sequence (P02550 whole entry, looked up): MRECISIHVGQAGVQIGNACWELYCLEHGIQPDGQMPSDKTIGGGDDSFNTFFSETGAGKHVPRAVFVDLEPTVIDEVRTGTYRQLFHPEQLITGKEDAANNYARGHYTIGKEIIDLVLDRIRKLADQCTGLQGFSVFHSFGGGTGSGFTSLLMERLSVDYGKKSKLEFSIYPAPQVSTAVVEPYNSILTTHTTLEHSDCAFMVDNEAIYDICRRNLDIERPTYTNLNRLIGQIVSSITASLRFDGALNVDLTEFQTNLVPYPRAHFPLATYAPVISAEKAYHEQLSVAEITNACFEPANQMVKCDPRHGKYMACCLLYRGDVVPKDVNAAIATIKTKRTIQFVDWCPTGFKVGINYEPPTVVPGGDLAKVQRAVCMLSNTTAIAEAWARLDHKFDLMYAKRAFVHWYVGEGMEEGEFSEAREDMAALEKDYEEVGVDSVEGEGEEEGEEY
structure (smiles),measurement,setting,value
COC(=O)/C=C/c1cc(O)c2c(c1)[C@@H](C(=O)OC)[C@H](c1ccc(O)c(O)c1)O2,GI50,[1],50 nM
same,GI50,[2],81 nM
same,GI50,[3],300 nM
same,GI50,[4],< 10 nM
same,GI50,[5],< 10 nM
same,GI50,[6],55 nM
same,GI50,[7],29 nM
same,GI50,[8],69 nM
same,GI50,[9],33 nM
same,IC50,[10],200 nM
same,GI50,[11],54 nM
same,GI50,[12],45 nM
same,GI50,[13],< 10 nM
same,GI50,[14],288 nM
COC(=O)/C=C/c1cc(OC)c2c(c1)[C@@H](C(=O)OC)[C@H](c1ccc(OC)c(OC)c1)O2,IC50,[15],80 nM
same,GI50,[3],5100 nM
same,IC50,[16],> 40000 nM
same,IC50,[17],> 40000 nM
OCCCc1cc(O)c2c(c1)[C@@H](CO)[C@H](c1ccc(O)c(O)c1)O2,log GI50,[14],-4.01
COC(=O)CCc1cc(O)c2c(c1)[C@@H](C(=O)OC)[C@H](c1ccc(O)c(O)c1)O2,log GI50,[14],-4.97
COC(=O)/C=C/c1cc(OC)c2c(c1)[C@@H](C(=O)OC)[C@H](c1ccc(O)c(OC)c1)O2,GI50,[3],3300 nM
same,IC50,[16],> 40000 nM
COc1ccc(/C=C\c2cc(OC)c(OC)c(OC)c2)cc1O,inhibition,[18],88%
same,inhibition,[19],100%
